The source of these data is ChEMBL document CHEMBL1914331, “N-O chemistry for antibiotics: discovery of N-alkyl-N-(pyridin-2-yl)hydroxylamine scaffolds as selective antibacterial agents using nitroso Diels-Alder and ene chemistry” (J Med Chem, 2011).

Molecules are shown by their SMILES. In brackets after ≈: the same amount, converted by molar mass.

The subject of series [1] is MCF7. Briefly: Cytotoxicity against human MCF7 cells. The series is classed as cell-based.
Series [2] concerns Staphylococcus aureus. Briefly: Antimicrobial activity against Staphylococcus aureus SG511 after 24 hrs by Kirby-Bauer agar diffusion assay. In kind it is functional. The procedure, abridged:
(§1)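 Modified Kirby-Bauer well diffusion. Overnight LB cultures (18–24 h) were standardized in 0.9% saline to 0.5 McFarland and mixed into melted MHII agar at 47–50 °C, giving ~5×10³ CFU/mL. 9 mm wells received 50 µL of 2.0 mM compound in 10:1 MeOH:DMSO. Plates were incubated 24 h at 37 °C, then growth-inhibition zone diameter was measured (mm) by caliper.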

The subject of series [3] is Micrococcus luteus. Briefly: Antimicrobial activity against Micrococcus luteus ATCC 10240 assessed after 18 hrs by broth microdilution method. The series is classed as functional. Conditions: ATCC 10240, 18 h. The procedure, abridged:
(§2)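 CLSI broth microdilution in cation-adjusted MHII broth. 20 mM DMSO stocks were diluted to 512 µM, then serially 2-fold, giving final 128–0.0625 µM with 5×10⁵ CFU/mL inoculum. Incubated 18 h at 37 °C. MIC90 was the lowest concentration giving 90% inhibition by visual turbidity versus DMSO wells. Run in triplicate.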

Series [4] deals with PC-3. Briefly: Cytotoxicity against human PC3 cells. In kind it is cell-based.
Series [5] concerns Staphylococcus aureus. Briefly: Antimicrobial activity against Staphylococcus aureus SG511 assessed after 18 hrs by broth microdilution method. The series is classed as functional. The note with it: SG511, 18 h. The method, boiled down: as §2
For series [6], the system named is Enterococcus faecalis. Briefly: Antimicrobial activity against Enterococcus faecalis ATCC 49532 assessed after 18 hrs by broth microdilution method. In kind it is functional. The note with it: ATCC 49532, 18 h. The method, boiled down: as §2
Series [7] concerns HeLa. Briefly: Cytotoxicity against human HeLa cells. In kind it is cell-based.
In series [8] the test system is Micrococcus luteus. Briefly: Antimicrobial activity against Micrococcus luteus ATCC 10240 after 24 hrs by Kirby-Bauer agar diffusion assay. The series is classed as functional. The procedure, abridged: as §1
The test system of series [9] is Enterococcus faecalis. Briefly: Antimicrobial activity against Enterococcus faecalis ATCC 49532 after 24 hrs by Kirby-Bauer agar diffusion assay. In kind it is functional. The method, boiled down: as §1

In the case of `C=C(C)C(CCC(C)=O)N(O)c1ccccn1` (racemic), the Activity entry in [1], in [4] and in series [7] was “Non-toxic” in each case. Moreover, the “diameter of the inhibition zone (DIZ)” value in [2] was determined as 15 mm; in [8], 30 mm; in series [9] it was 16 mm. Further, the MIC90 in series [3] is 16 µM (≈ 3.75 µg/mL); in series [5], 128 µM (≈ 30 µg/mL); in series [6], > 128 µM.
In the case of `C=C(C)C(C)N(O)c1ccccn1` (racemic), the Activity result in series [1], in series [4] and in [7] was “Non-toxic” throughout. Also, the “diameter of the inhibition zone (DIZ)” value is 18 mm in series [2], 31 mm in series [8] and 22 mm in series [9]. Also, the MIC90 was 8 µM (≈ 1.43 µg/mL) in [3], 128 µM (≈ 22.8 µg/mL) in [5] and > 128 µM in series [6].
With `C=C(C)C(C)N(O)c1ccc2ccccc2n1` (racemic), the Activity entry in series [1], in series [4] and in series [7] was “Non-toxic” each time. For the same compound, the “diameter of the inhibition zone (DIZ)” value was 13 mm in [2], 31 mm in [8] and 13 mm in series [9]. Moreover, the MIC90 in [3] was 8 µM (≈ 1.83 µg/mL); in [5] it was 128 µM (≈ 29.2 µg/mL); in [6], > 128 µM.
As for `C=C(C)C(C)N(O)c1cc(C)on1` (racemic), the Activity result in series [1], in series [4] and in [7] was “Non-toxic” in each case. Also, the entries for the “diameter of the inhibition zone (DIZ)” value in series [2], in series [8] and in [9] were 0 mm, 21 mm and 13 mm, respectively. In addition, the MIC90 in series [3] is 64 µM (≈ 11.7 µg/mL); in [5], > 128 µM; in series [6], > 128 µM.
In the case of `C=C(C)C(C)N(O)c1cccc(CC)n1` (racemic), the Activity entry in series [1], in series [4] and in [7] was “Non-toxic” throughout. The “diameter of the inhibition zone (DIZ)” value is recorded as 11 mm in series [2], 52 mm in series [8] and 22 mm in [9]. Further, the MIC90 is 2 µM (≈ 0.413 µg/mL) in [3], > 128 µM in [5] and > 128 µM in [6].
With `C=C(C)C(C)N(O)c1cc(C)ccn1` (racemic), the Activity result in series [1], in [4] and in series [7] was “Non-toxic” each time. Also, the “diameter of the inhibition zone (DIZ)” value in series [2] came to 20 mm; in series [8], 29 mm; in series [9] it was 22 mm. The MIC90 in series [3] was 4 µM (≈ 0.769 µg/mL); in [5], 128 µM (≈ 24.6 µg/mL); in [6], > 128 µM.
For `C=C(C)C(C)N(O)c1ncccc1C` (racemic), the Activity entry in series [1], in [4] and in [7] was “Non-toxic” each time. Besides, the figures for the “diameter of the inhibition zone (DIZ)” value in [2], in series [8] and in series [9] were 10 mm, 25 mm and 19 mm, respectively. Also, the figures for the MIC90 in series [3], in series [5] and in [6] were 16 µM (≈ 3.08 µg/mL), > 128 µM and > 128 µM, respectively.
For the compound `C=C(C)C(C)N(O)c1ccc(Cl)cn1` (racemic), the Activity result in series [1], in series [4] and in [7] was “Non-toxic” each time. The “diameter of the inhibition zone (DIZ)” value was determined as 18 mm in [2], 40 mm in series [8] and 21 mm in series [9]. Further, the results for the MIC90 in [3], in [5] and in series [6] were 2 µM (≈ 0.425 µg/mL), 128 µM (≈ 27.2 µg/mL) and ≥ 128 µM, respectively.
For `C=C(C)C(C)N(O)c1ccc(Br)cn1` (racemic), the Activity entry in series [1], in series [4] and in series [7] was “Non-toxic” in each case. Besides, the “diameter of the inhibition zone (DIZ)” value turned out to be 17 mm in [2], 35 mm in [8] and 19 mm in [9]. For the same compound, the MIC90 in series [3] is 4 µM (≈ 1.03 µg/mL); in series [5], > 128 µM; in series [6], > 128 µM.
`C=C(C)C(C)N(O)c1ccc(I)cn1` (racemic): the Activity result in series [1], in series [4] and in series [7] was “Non-toxic” in each case. For the same compound, the results for the “diameter of the inhibition zone (DIZ)” value in series [2], in series [8] and in [9] were 12 mm, 38 mm and 19 mm, respectively. Also, the MIC90 in series [3] is 2 µM (≈ 0.608 µg/mL); in [5], > 128 µM; in [6], > 128 µM.
Take `C=C(C)C(C)N(O)c1ncc(Cl)cc1Cl` (racemic): the Activity entry in [1], in [4] and in [7] was “Non-toxic” each time. Also, the “diameter of the inhibition zone (DIZ)” value stood at 0 mm in series [2], 27 mm in series [8] and 14 mm in series [9]. The MIC90 in [3] is 16 µM (≈ 3.95 µg/mL); in series [5] it was > 128 µM; in series [6] it was > 128 µM.
`C=C(C)C(C)N(O)c1ccc(Br)c(C)n1` (racemic): the Activity result in series [1], in [4] and in series [7] was “Non-toxic” in each case. Further, the “diameter of the inhibition zone (DIZ)” value in [2] is listed as 13 mm; in series [8], 35 mm; in series [9], 12 mm. For the same compound, the figures for the MIC90 in series [3], in [5] and in [6] were 4 µM (≈ 1.08 µg/mL), > 128 µM and > 128 µM, respectively.
For `C=C(C)C(C)N(O)c1ncc(C(F)(F)F)cc1Cl` (racemic), the Activity entry in series [1], in series [4] and in [7] was “Non-toxic” throughout. In addition, the “diameter of the inhibition zone (DIZ)” value is 0 mm in series [2], 15 mm in [8] and 13 mm in series [9]. For the same compound, the MIC90 in [3] was 128 µM (≈ 35.9 µg/mL); in [5], > 128 µM; in [6] it was > 128 µM.
Regarding `CO[C@H]1C=CCC[C@@H]1Nc1ccc(Br)cn1` (racemic), the Activity entry in series [1], in series [4] and in series [7] was “Non-toxic” throughout. Moreover, the “diameter of the inhibition zone (DIZ)” value in series [2], in series [8] and in [9] was 0 mm each time. The MIC90 in series [3], in series [5] and in series [6] was > 128 µM throughout.
Take `CO[C@H]1C=CCC[C@@H]1N(OC(C)=O)c1ccc(Br)cn1` (racemic): the Activity result in [1], in [4] and in [7] was “Non-toxic” in each case. Moreover, the “diameter of the inhibition zone (DIZ)” value in series [2] was found to be 0 mm; in series [8] it was 22 mm; in series [9], 0 mm. In addition, the MIC90 in series [3] is 32 µM (≈ 10.9 µg/mL); in [5] it was > 128 µM; in [6], > 128 µM.
Consider `C=C(C)C(CC/C(C)=C/CO)N(O)c1cccc(CC)n1` (racemic), for which the Activity entry in [1], in [4] and in [7] was “Non-toxic” in each case. In addition, the “diameter of the inhibition zone (DIZ)” value in [2] came out at 18 mm; in [8], 31 mm; in series [9], 19 mm. The MIC90 in series [3] is 2 µM (≈ 0.581 µg/mL); in series [5] it was > 128 µM; in [6], > 128 µM.
